Source: PubChem BioAssay
CHO parental Ca – signal in parental CHO cells, OX1R antagonist counter-screen; 0.63% of 330,000 active; parental CHO-K1, ATP-induced calcium, Fluo-8 fluorescence; inhibition, % at 5.6 µM;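 active means inhibition above that plate's mean sample inhibition plus 3 SD, cut at about 26% in these data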
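Assay system: parental CHO cells; Read-out basis: percent inhibition of ATP-evoked calcium rise, normalized to controls; Benchmarks: ATP and no-ATP DMSO wells; Compound dosing: single nominal dose of 5.6 µM per compound; Signal: Fluo-8 calcium dye fluorescence; Also added: ATP as calcium-mobilizing challenge; Repeats: singlicate.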
OX1R antag-1 – OX1R (human) antagonism; 1.8% of 330,000 active; AID 485270; OX1R-expressing cells, FRET antagonist read-out; inhibition, % at 6.6 µM; O43613; in the data active means inhibition mostly above about 38%, no sharp cut-off; inactive means mostly below about 40%
GalR3 antag – human GalR3 antagonism. AID 651719. O60755. inhibition, % at 3 µM. HEK293 GalR3-CNG cAMP membrane potential fluorescence; galR3 body fused to GalR1 C-terminus. 0.44% of 360,000 active;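 active means inhibition above the screen-wide average plus 3 SD, cut at about 13% in these data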;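 further: forskolin and galanin both at EC90 stimulate the cells; cAMP rise reported by CNG channel membrane potential dye signal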
Target sequence (O60755 1-299 limits assumed): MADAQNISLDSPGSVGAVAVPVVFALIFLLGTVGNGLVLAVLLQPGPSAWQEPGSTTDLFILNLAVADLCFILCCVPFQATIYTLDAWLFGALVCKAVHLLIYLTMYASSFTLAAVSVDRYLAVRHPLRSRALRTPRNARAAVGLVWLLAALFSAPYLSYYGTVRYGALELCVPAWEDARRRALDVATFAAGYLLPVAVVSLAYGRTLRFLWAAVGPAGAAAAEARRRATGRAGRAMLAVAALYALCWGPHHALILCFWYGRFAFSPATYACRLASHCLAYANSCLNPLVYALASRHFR
OX1R antag-2 – blocks the human orexin 1 receptor | AID 434989 | O43613 | CHO/OX1R cells, Fluo-8 calcium fluorescence, orexin A | inhibition, % at 5 µM | 0.43% of 330,000 active;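 active means inhibition above its plate's threshold, mean inhibition of all tested compounds on the plate plus 3 SD, cut at about 37% in these data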
TAAR1 ag – human TAAR1 agonism; CHO RD-HGA16 TAAR1, Fluo-8 calcium fluorescence; vehicle wells 0%, saturating PEA agonist 100%; AID 624467; 0.99% of 360,000 active; Q96RJ0; activation, % at 3 µM;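 active means activation above the mean activation of all test compounds in the run plus 3 SD, cut at about 38% in these data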
Target sequence (Q96RJ0 whole entry, looked up): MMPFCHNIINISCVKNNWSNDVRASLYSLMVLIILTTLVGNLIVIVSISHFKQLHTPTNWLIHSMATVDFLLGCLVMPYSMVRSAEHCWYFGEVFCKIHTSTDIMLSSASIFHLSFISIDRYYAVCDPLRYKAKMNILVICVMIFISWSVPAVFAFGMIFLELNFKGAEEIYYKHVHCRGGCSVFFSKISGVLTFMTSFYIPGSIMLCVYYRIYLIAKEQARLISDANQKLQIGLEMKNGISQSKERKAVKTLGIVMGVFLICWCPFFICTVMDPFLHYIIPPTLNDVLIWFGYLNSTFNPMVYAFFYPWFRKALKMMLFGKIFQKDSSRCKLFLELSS
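Assay system – CHO-derived RD-HGA16 cells with stable Gα16 and human TAAR1 · Compound dosing – one-point dosing at 3 µM (nominal) · Incubation – 17-24 h seeding, 75 min 37 °C dye, 30 min RT · Measured by – kinetic Fluo-8 calcium fluorescence · Control set – DMSO vehicle as 0%, PEA at EC100 as 100% · Repeats – single well for each compound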
TAAR1 antag – human TAAR1 antagonism. CHO RD-HGA16 TAAR1, Fluo-8 calcium fluorescence, antagonist. 1.5% of 360,000 active. inhibition, % at 3 µM. Q96RJ0;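 active means inhibition above a per-plate cutoff, the mean inhibition of test compounds on that plate plus 3 SD, cut at about 49% in these data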
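Material: RD-HGA16 CHO cells with stable hTAAR1 and Gα16; Dosing: single nominal final test compound concentration of 3 µM; Schedule: seeding 17-24 h prior, 75-min 37 °C, 30-min RT dye loading; Detection: kinetic Fluo-8 calcium fluorescence measurement; Measure: % inhibition from peak post-agonist over basal fluorescence ratio; Benchmarks: vehicle and agonist controls.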
GalR3 conf – GalR3 (human) antagonism, confirmation; shares compounds with GalR3 antag; HEK293 GalR3 CNG cAMP biosensor, membrane potential fluorescence; galR3 fused to GalR1 carboxy tail; challenged with forskolin and galanin at EC90; inhibition, % at 3 µM; 59% of 1,600 active;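 active means inhibition above the primary screen's cutoff, the mean inhibition of all screened compounds plus 3 SD, cut at about 13% in these data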
CNG parental – counter-screen for GalR3 antagonists: nonspecific agonists in parental HEK-CNG cells. shares compounds with GalR3 antag. HEK293-CNG parental cells, cAMP membrane potential fluorescence; normalised: DMSO wells 0%, forskolin wells 100%. activation, % at 3 µM. 10% of 1,600 active. AID 652268; in the data active means activation above about 1.3%
Of the large screens only hits and unclear results are named; the others gave an inactive call (follow-up assays come after a bar, where shown). An excerpt weighted towards active compounds, which were near 4.2% of everything screened.

O=C(Nc1ccc(Oc2ccccc2)cc1)c1csc([C@H]2C[C@H](O)[C@@H](CO)O2)n1	GalR3 antag 83.8, TAAR1 antag 67.9 (no result: CHO parental Ca, OX1R antag-1, OX1R antag-2) | GalR3 conf 109.4 | CNG parental inactive
CCOC(=O)C1(CCOc2ccccc2)CCN(Cc2ccc(OC)c(COC)c2)CC1	GalR3 antag 13 | GalR3 conf 64 | CNG parental 3.5
S=C(NCc1ccccc1)Nc1cccc2cnccc12	none
CC(C)CCn1c(O)c(N=NC(=O)c2ccco2)c2ccccc21	none
COc1ccc(OC)c2c1C(=O)CC2C (stereo not drawn)	none (no result: CHO parental Ca, OX1R antag-1, OX1R antag-2)
Fc1ccc(NC(=S)NNc2ncc(C(F)(F)F)cc2Cl)c(F)c1	GalR3 antag 92 | GalR3 conf 97 | CNG parental inactive
CCOc1ccc(N2C(=O)c3ccc(C(=O)OCC(=O)N(CC)C4CCS(=O)(=O)C4)cc3C2=O)cc1 (stereo not drawn)	none
C[C@@H]1CN([C@@H](C)CO)C(=O)CCCn2nncc2CO[C@H]1CN(C)S(=O)(=O)c1ccc(-c2ccccc2)cc1	GalR3 antag 13 (no result: CHO parental Ca, OX1R antag-1, OX1R antag-2) | GalR3 conf 45 | CNG parental inactive
COc1ccc(/C=N/Nc2cc(C)nc(N3CCOCC3)n2)cc1	none
CC(/C=N\NC(=O)Cn1c(C)nc2ccccc21)=C\c1ccccc1	GalR3 antag 70 | GalR3 conf inactive | CNG parental inactive
CC(C)Cn1c(N)c(C(=O)COC(=O)/C=C/c2ccccc2)c(=O)n(C)c1=O	CHO parental Ca 78.1, GalR3 antag 16.2 | GalR3 conf 86.0 | CNG parental inactive
COc1ccc(N=c2ssnc2Cl)cc1	none (no result: GalR3 antag, TAAR1 ag, TAAR1 antag)
Cc1csc2ncnc(NCCc3ccccn3)c12	GalR3 antag 97 | GalR3 conf 84 | CNG parental inactive
CNC(=S)N/N=C/c1ccc(OCC(=O)Nc2c(C)cc(C)cc2C)c(OC)c1	GalR3 antag 19 | GalR3 conf 23 | CNG parental inactive
O=S(=O)(Nc1nc2ccccc2nc1Cl)c1ccc(F)cc1	none
CN(C)C(=O)C(OC(=O)c1ccc2c(c1)CCCC2)c1ccccc1 (stereo not drawn)	none
COc1ccc(-c2cc(NC=O)c3ncc(-c4ccc(OC)c(OC)c4)n3c2)c(OC)c1	GalR3 antag 44.4 (no result: CHO parental Ca, OX1R antag-1, OX1R antag-2) | GalR3 conf 24.8 | CNG parental inactive
CC(C)CCn1c(N2CCc3ccccc3C2)nc2c1c(=O)[nH]c(=O)n2C	GalR3 antag 15 | GalR3 conf inactive | CNG parental inactive
CCC(O)C1CCN(C(=O)c2cc(COc3ccc4ncccc4c3)on2)CC1 (stereo not drawn)	CHO parental Ca 31, GalR3 antag 101 | GalR3 conf 91 | CNG parental inactive
Cc1cc(CNC(=O)c2cccc([N+](=O)[O-])c2C)c2ccccc2n1	GalR3 antag 33 | GalR3 conf 53 | CNG parental inactive
CSc1ccc(CN2CCN(Cc3ccc([N+](=O)[O-])cc3)CC2)cc1	GalR3 antag 84.3 | GalR3 conf 103.9 | CNG parental inactive
COc1ccc(/C=C/C(=O)Nc2ccccc2Cl)cc1S(=O)(=O)N1CCOCC1	GalR3 antag 15 | GalR3 conf inactive | CNG parental inactive
C=CCc1cc(/C=C2/NC(=O)NC2=O)cc(OCC)c1O	none
COc1ccccc1-c1cc(NC=O)c2ncc(-c3ccc(S(C)(=O)=O)cc3)n2c1	GalR3 antag 13.7 (no result: CHO parental Ca, OX1R antag-1, OX1R antag-2) | GalR3 conf 30.5 | CNG parental inactive
O=C(NC1CCCc2c1cnn2-c1ccccc1F)c1ccncc1 (stereo not drawn)	GalR3 antag 32.5 (no result: CHO parental Ca, OX1R antag-1, OX1R antag-2) | GalR3 conf 75.2 | CNG parental inactive
Cc1ccc(S(=O)(=O)n2c3ccc(Cl)cc3c3nc(C)sc32)cc1	none (no result: CHO parental Ca, OX1R antag-1, GalR3 antag, OX1R antag-2) | GalR3 conf inactive | CNG parental inactive
CCOc1ccc(CCNC(=O)COC(=O)C2CCN(S(=O)(=O)c3ccc(C)c(C)c3)CC2)cc1OCC	none
CCC(=O)c1ccc(OCc2ccc(C(=O)c3ccccc3)cc2)cc1	CHO parental Ca 65, GalR3 antag 37 | GalR3 conf 88 | CNG parental inactive
Cc1ccc(S(=O)(=O)N2CCCCC2)c2nsnc12	none
Cc1nc2ccccc2cc1OCc1ccc(Cl)cc1	CHO parental Ca 50.0, OX1R antag-1 40.9, GalR3 antag 93.7 | GalR3 conf 94.4 | CNG parental inactive
NC(=O)c1ccc(N2CCN(S(=O)(=O)c3cccs3)CC2)c([N+](=O)[O-])c1	CHO parental Ca 46, GalR3 antag 101, OX1R antag-2 56 | GalR3 conf 102 | CNG parental inactive
COc1ccc(C(c2sc3nc(C)nn3c2O)N2CCc3ccccc3C2)cc1 (stereo not drawn)	none (no result: GalR3 antag)
CCCn1nc(C(=O)NNC(=O)CCCOc2ccc(OC)cc2)c2ccccc2c1=O	GalR3 antag 58 | GalR3 conf 44 | CNG parental inactive
Cc1cc(C)c2nc(C(F)(F)F)nc(NCCCN3CCCC3=O)c2c1	none
CCOC(=O)N(C)[C@H]1C[C@H]2c3cc(-c4ccccc4C)ccc3CCN2C[C@H]1[C@H](C)O	GalR3 antag 95 (no result: CHO parental Ca, OX1R antag-1, OX1R antag-2) | GalR3 conf inactive | CNG parental inactive
COc1ccc(N2C(=O)CC(Nc3cccc([N+](=O)[O-])c3)C2=O)cc1 (stereo not drawn)	none
Cc1occc1-c1nnc(SCCNCCO)o1	GalR3 antag 15 | GalR3 conf inactive | CNG parental inactive
O=C(Nc1cccc(S(=O)(=O)c2cccc(NC(=O)c3ccco3)c2)c1)c1ccco1	GalR3 antag 41 | GalR3 conf 45 | CNG parental inactive
Cc1cc(C(=O)COC(=O)c2ccc(O)cc2O)c(C)n1-c1ccc(OC(F)F)cc1	none (no result: CHO parental Ca, OX1R antag-1, OX1R antag-2)
COC(=O)C1=C[C@@H](C(=O)OC)[C@@H]2C3=C(C(=O)[C@]2(CC(C)C)NC(=O)c2ccccc2)[C@H](C)n2c(=O)n(-c4ccccc4)c(=O)n2[C@@H]3C1	GalR3 antag 14 | GalR3 conf inactive | CNG parental inactive
CS(=O)(=O)N(CC(=O)NC1CCCCCC1)Cc1ccccc1	none
COc1ccccc1-c1cc(C(F)(F)F)nc(S(=O)(=O)CCCC(=O)Nc2cccnc2Cl)n1	GalR3 antag 21.6 (no result: CHO parental Ca, OX1R antag-1, OX1R antag-2) | GalR3 conf 22.4 | CNG parental inactive
Cc1nc(NC(=O)CN(C)S(=O)(=O)c2ccc(Br)cc2)sc1C	none
O=C(NCc1ccccn1)C1CCN(S(=O)(=O)c2ccccc2C(F)(F)F)CC1	none (no result: CHO parental Ca, OX1R antag-1, OX1R antag-2)
CCOC(=O)/C(C#N)=C/c1cn(CCC(=O)O)nc1-c1ccc(OC)cc1	GalR3 antag 14 | GalR3 conf inactive | CNG parental inactive
